Measurements published in the EternaBench riboswitch data.

Tested on: MS2 coat protein
Test: apparent Kd, MS2 coat protein; higher = weaker binding; RNA-MaP array
How it was run: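 Designed RNAs were transcribed on an Illumina sequencing chip from sequenced DNA templates. They were incubated at room temperature with fluorescently labeled MS2 coat protein at 1.5 nM to 3 μM, for 0.8–1.5 h at the lowest to 10–20 min at the highest concentrations, in Tris-HCl pH 7.5 buffer with KCl, MgCl2, BSA, DTT, tRNA and Tween20, with or without input ligand. Apparent Kd is the median of per-cluster binding-curve fits. Designs measured on fewer than 10 clusters were excluded.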

[1] = designed as: OFF switch for flavin mononucleotide, no ligand
[2] = ligand present: flavin mononucleotide, designed as: OFF switch for flavin mononucleotide
[3] = designed as: ON switch for flavin mononucleotide, no ligand
[4] = ligand present: flavin mononucleotide, designed as: ON switch for flavin mononucleotide

| Sequence | apparent Kd [1] | apparent Kd [2] | apparent Kd [3] | apparent Kd [4] | other results |
| --- | --- | --- | --- | --- | --- |
| GCGCGCGUAGUCAGGAUAUGGUAUAAGUAACUUGGCCAGAAGGGACAUGAGGAUCACCCAUGUGCAUUGCUAGC | 9.16 nM | 9.47 nM | – | – | – |
| GUUAUCUCAUGUUCGACGGACAUGAGGAUCACCCAUGUACCUUAGGAUAUUGAUGAAAUAUGGCGCAAGAAGGAAGGUAACGCU | 6.47 nM | 7.52 nM | – | – | – |
| ACCCGACAAGUGAGGAUAUUGAUAAGAGGAGCUUACAAGAAGGCACAUGAGGAUCACCCAUGUAUUAAGUGAAG | 7.97 nM | 9.8 nM | – | – | – |
| GAACAACAUGAGGAUCACCCAUGUGACAGCCGUCAAGGAUAUUCCGGGAAAGGAGGUCCGGAAGAAGGUGAUCGUA | – | – | 265 nM | 341 nM | – |
| CAAAACAUGAGGAUCACCCAUGUAGAUACGUGAAAAUUAUGGGAGGAUAUACAAUAGGACUGUAUGAAGAAGGCCCGAAAGCCA | – | – | 20 nM | 18.5 nM | – |
| GCGAAGCAAGGAUAUGCCCGGCGAUACAUGAGGAUCACCCAUGUGAUGUAGUUAGUUGUAGCAGAAGGUGCGCGAU | 17.6 nM | 11.4 nM | – | – | – |
| UAUGCGUUUUCAGGAUAUGCACACAUGAGGAUCACCCAUGUAGGUCUGCGGCGGCAUCCUCCUUUGCAGAAGGGAAUCGCGCUU | 44.1 nM | 71.6 nM | – | – | – |
| GUGUACUUUGAAGGAUAUAACGGCGGCAUUUUCUUAGAAGGUCAAGGGACAUGAGGAUCACCCAUGUUAACAUUGGUUCUAACA | 10.6 nM | 17.5 nM | – | – | – |
| GACGGCUCGACGGCCGCCACUCCCUCCGACUGAAGGCACAGUGGACAUGAGGAUCACCCAUGUCCGAGGACCGGGUCGAUCCUGG | – | – | – | – | apparent Kd (designed as: ON switch for tryptophan, no ligand): 17.7 nM; apparent Kd (ligand present: tryptophan, designed as: ON switch for tryptophan): 17.6 nM |
| UGGUCACAUGAGGAUCACCCAUGUAAGGAUAUCCGCGCCAUAGAGGAAAAGACGGUAUGGAGAAGGUACAGCUU | 29.9 nM | 26.9 nM | – | – | – |
| GUCCUCGAAGGAUAUAUUGGAAAUUACAUGAGGAUCACCCAUGUCUCGUAGUAUAGCACGAUAGAAGGUCGGAAGA | 36.1 nM | 24.6 nM | – | – | – |
| CACGGAAAUCAGAAGGCGCCUACACACGCAUUGCGAGGAUAUGACCGGUCGGUCCACAUGAGGAUCACCCAUGUUAACUAACGC | – | – | 16.3 nM | 12.2 nM | – |
| AAGUGCAGCCGAGGAUAUAUCCACACGCCAGUACCCUCUCACAUGAGGAUCACCCAUGUUACCGGAUAGAAGGCGGUUUAUUAU | 31.7 nM | 58.5 nM | – | – | – |
| GCUGACCAGGAGAAGGGAUACGGUCUCCUUGUGGAAAUGAACAUGAGGAUCACCCAUGUAUUAGAUCAGGAUAUCCAAUGGAGG | 13.4 nM | 14.4 nM | – | – | – |
| CCGCGUGCGGAAGGAUAUAUCCUAUGUUAGGAAAAUAACACAUGAGGAUCACCCAUGUCGAAGAGAUAGAAGGUCCGACAUACA | – | – | 29.5 nM | 14 nM | – |
| AUCGACAAAGGAUAUGAUGCGAAUGACAUGAGGAUCACCCAUGUGGAGCCAAGUGUCCCGUCAGAAGGUUGUACGU | 152 nM | 313 nM | – | – | – |
| CCACGCUCAGUUAGGAUAUGAUCCAUUACCAGUGAUCAGAAGGAACAUGAGGAUCACCCAUGUACAGUACGAGA | 9.62 nM | 14.2 nM | – | – | – |
| UCGGUUCGCGGAGGAUAUACUUCACUUCAGGAAGUAGAAGGCCGGCGGUGCUAAGGGUCACAUGAGGAUCACCCAUGUCUUCAC | – | – | 30.6 nM | 20.7 nM | – |
| AAGGUGCACGCUCAGGAUAUAUUCCAGGUUACAUGAGGAUCACCCAUGUAGGGUUGAAGAAGGACAUAGAAGGGAGCCUACUUGGC | – | – | 32.6 nM | 21.6 nM | – |
| AAUAGCUAAGGAUAUACGUACUCAGAGUGAUAAAUCAAAUAACAUGAGGAUCACCCAUGUAGAAGGAAGAAAUA | 30.9 nM | 26.1 nM | – | – | – |
| UACAUGAGGAUCACCCAUGUCUCUAGUCGUUUUUGUUAGAAUAGAAGGAGUCGCAUAAAGCAUAACUAGGAUAUAUUCUUGUUU | – | – | 16.3 nM | 11.6 nM | – |

| Sequence | apparent Kd [1] | apparent Kd [2] | apparent Kd [3] | apparent Kd [4] | other results |
| --- | --- | --- | --- | --- | --- |
| AUAGAAAAUGUAAGGAUAUAUCGAAACAAUAAACGAAAGAAGGAACAUGAGGAUCACCCAUGUAAAGUAAUAAA | 10.3 nM | 9.25 nM | – | – | – |
| AAACUAUGAGGAUAUACAUGAGGAUCACCCAUGUCGGUACUGGUAUGGCCCUGAUCCCGUAGAAGGCAUCGGUC | 369 nM | 436 nM | – | – | – |
| AUACUAAACAUGAGGAUCACCCAUGUGACGUCAGGUCAGUUGAGAAGGCUAGGGAUGCUAGAUGUAGAGGAUAUCAGCGACGGA | 15.4 nM | 9.76 nM | – | – | – |
| ACUCUAAGAUGAGGAUAUCACAUCUUAUCGCCACGGUGGCUUCACAUGAGGAUCACCCAUGUAUGUGAGAAGGCAUUUCCGGAC | 24.1 nM | 20.7 nM | – | – | – |
| CUUAACAAAGGAUAUACACAAAUGAUUAAGGUGCCGGGAAAACAUGAGGAUCACCCAUGUAGAAGGUUGUAACA | 8.1 nM | 7.75 nM | – | – | – |
| UAACCACAUGAGGAUCACCCAUGUCCCACAUUCGCAGGAUAUGGGUCACUGAGGUCACUACCAGAAGGGCGGAUGC | – | – | 467 nM | 178 nM | – |
| CGCUGUUGGCAGGAUAUAUUCGCAGCCCAGGCAAUAGAAGGGCCGACAUGAGGAUCACCCAUGUGUCUACAGGG | 117 nM | 341 nM | – | – | – |
| ACAUGAGGAUCACCCAUGUUUGACUGGGCUUGCUCUCGCCGUAGAAGGUUUCAUUAAGUAGAGGAAAAGGAUAUACACUGGGCC | 12.2 nM | 10.7 nM | – | – | – |
| UUACAGUCAGGAUAUUGAGUCACCCACAUGAGGAUCACCCAUGUACCUCGAAAACUGGAGCAAGAAGGGACUGCUG | 18.9 nM | 26.4 nM | – | – | – |
| UUUUUAUGGCAGACUACCGCACAUGAGGAUCACCCAUGUUACAGAAGGGACCACAUCCCACCUGGUCAGGAUAUGUAUACGCGG | 9.07 nM | 6.77 nM | – | – | – |
| AAUUUUUACUCAGGAUAUUGGGAGAGCACGGGUUGUUCUCCCCACAUGAGGAUCACCCAUGUGAUCAAGAAGGGAGACGCAAAG | – | – | 25.9 nM | 16.8 nM | – |
| UGACUGUGUGAGAAGGUGUUCCGCGCCCGGCCACAAGGAUAUCACAACGCUGCCCUACAUGAGGAUCACCCAUGUGAUUGCUAC | – | – | 29.5 nM | 25.8 nM | – |
| GGUAGUACCGUAGGAUAUUCCGCUUACAUGAGGAUCACCCAUGUGGCUGGUAUUUCGUCAAAGAAGAAGAAGGACGUCUGCGCG | 6.85 nM | 6.43 nM | – | – | – |
| UAUGUCGGGAAGAAGGUAAUAACGGGAUUGACAUGAGGAUCACCCAUGUGUACGAGUUAGUUGCUUAAGGAUAUUCUCGCCCAU | 6.37 nM | 5.73 nM | – | – | – |
| GAAUGAAGCGAGAAGGGACCAAAUGGGCAGAAACUACAUGAGGAUCACCCAUGUAAAAUAGAUAGUCAGGAUAUCGGAAGAAAG | 36.4 nM | 31.8 nM | – | – | – |
| ACAAUCACAUGAGGAUCACCCAUGUUAGACAGGGUCAAUGUGAAGGAUAUGAACAAUGAAAAUACUCAGAAGGUCAUAUUGAAA | – | – | 192 nM | 27.4 nM | – |
| AACAUGAGGAUCACCCAUGUUUCAGAUCCUCUCUGGUUCAAGUAGGAUAUGUGUGAUACGGAAGUACAGAAGGACUCCGGAGCA | 38.4 nM | 29.5 nM | – | – | – |
| GGAUCACAUGAGGAUCACCCAUGUAAAGACGAUACAGGAUAUGACAGAACACGCAUCGUUUCAGAAGGGUAUAGUG | – | – | 66.9 nM | 47.6 nM | – |
| ACAAAGACAGGAUAUACAAAUUACAACUAAUCAAGGAAAAGACAUGAGGAUCACCCAUGUAGAAGGGUCAAUAA | 26.9 nM | 20.5 nM | – | – | – |
| CGGCAACUGUAGAAGGAGCAUCCCACAUCUAAGCUAGGAUAUACGUAAUGUAUGUACAUGAGGAUCACCCAUGUGUGCACCAGG | 26.4 nM | 24.2 nM | – | – | – |
| AAAGCUACCAAAGGAUAUUGUUUCCAUCACACAUGAGGAUCACCCAUGUAGCCAUAAACGGAUCGCAAGAAGGUUGGGAAAGUG | – | – | 18.3 nM | 9.07 nM | – |
